Data published in article PMC6361670 (Small (Weinheim an der Bergstrasse, Germany), 2018).

Key:
[1] = tested on: E/P-selectin on activated HUVECs; experiment: Competitive inhibition of FITC-labeled QA-NP binding to activated HUVECs; type: cell-based, human; conditions: 30 min pre-incubation; flow cytometry
Method in brief: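 HUVECs (passage 4, EGM-2, on rat-tail collagen I) were activated with 10 ng/mL TNF-α for 4 h. Free ligand, anti-E-selectin or anti-P-selectin antibody, or unlabeled nanoparticles were pre-incubated for 30 min. FITC-labeled particles (0.2 mg/mL) were then added for 2 h at 37 °C. Cells were washed twice with PBS, trypsinized, resuspended in cold PBS, and read for FL-1 fluorescence (488/525 nm).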

HUVECs = experiment: Cytotoxicity of QA-NH2 on HUVECs; type: cell-based, human; conditions: 1 nM to 1 mM, 24 h, MTT
Method in brief: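 HUVECs were seeded at 10,000 cells per well on rat-tail collagen I; one group was pre-activated with 10 ng/mL TNF-α for 4 h. Test compound was added at 1 nM to 1 mM for 24 h. MTT (75 μg) was then added for 4 h, formazan was dissolved in 50% DMF/20% SDS at pH 5, and absorbance was read at 562 nm.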

[2] = tested on: subcutaneous MDA-MB-231 tumor xenografts; experiment: Whole body and ex vivo fluorescence imaging of NP distribution; type: in vivo, female athymic nude mice; conditions: ICG-labeled, tail vein, imaged over 24 h

Row | SMILES | QA-NP binding to activated HUVECs after pre-treatment with competitor [1] | effect on HUVEC proliferation (HUVECs) | tumor fluorescence in whole body imaging [2]
1 | Nc1cc(NC(=O)[C@]2(O)C[C@@H](O)[C@@H](O)[C@H](O)C2)cc(C(=O)O)c1 [QA-NH2, 3-amino-5-((1S,3R,4S,5R)-1,3,4,5-tetrahydroxycyclohexane-1-carboxamido)benzoic acid] | reduced | no adverse effects | 
2 | CC1(C)C(/C=C/C=C/C=C/C=C2\N(CCCCS(=O)(=O)O)c3ccc4ccccc4c3C2(C)C)=[N+](CCCCS(=O)(=O)[O-])c2ccc3ccccc3c21 [free ICG, indocyanine green] |  |  | did not show fluorescence in tumors at all time points
